From ChEMBL document CHEMBL3994627, “Positional isomers of bispyridine benzene derivatives induce efficacy changes on mGlu5 negative allosteric modulation” (Eur J Med Chem, 2017) come the findings set out here.

Experiment [1] addresses Metabotropic glutamate receptor 5 (Rattus norvegicus) (UniProt P31424). Put plainly: Negative allosteric modulation of rat N-terminal HA-tagged mGlu5 receptor expressed in HEK293 cells co-expressing N-terminal HA-tagged EAAC1 assessed as inhibition of quisqualate-induced inositol phosphate accumulation after 30 mins by HTRF assay relative to fenobam. The experiment is classed as functional, cell-based. In a few lines:
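Dose-response was run in HEK293 cells expressing rat HA-mGlu5 and EAAC1, under 100 nM quisqualate with compound for 30 min at 37°C, in dark conditions. IP-One HTRF read-out. Efficacy was taken from the bottom of the dose-response curve and normalised between 0% and 100% of the fenobam response.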
A general note: Time-resolved FRET reads energy transfer from a long-lived donor to a nearby acceptor.

Experiment [2] deals with Metabotropic glutamate receptor 5 (Rattus norvegicus, UniProt P31424). Put plainly: Negative allosteric modulation of rat N-terminal HA-tagged mGlu5 receptor expressed in HEK293 cells co-expressing N-terminal HA-tagged EAAC1 assessed as inhibition of quisqualate-induced inositol phosphate accumulation after 30 mins by HTRF assay. The format is functional, cell-based. The procedure, abridged: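 Rat mGlu5 (N-terminal HA tag) and EAAC1 were co-transfected into HEK293 cells by electroporation and seeded at 1.5 × 10^5 cells/well. Medium was changed to glutamate-free DMEM at least 4 h before the run. Next day, cells got 100 nM quisqualate plus compound for 30 min at 37°C, 5% CO2, then were washed once. IP accumulation was read by IP-One HTRF. Dose-response used ≥3 independent replicates.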
Metabotropic glutamate receptor 5 (Rattus norvegicus, UniProt P31424), sequence (P31424 whole entry): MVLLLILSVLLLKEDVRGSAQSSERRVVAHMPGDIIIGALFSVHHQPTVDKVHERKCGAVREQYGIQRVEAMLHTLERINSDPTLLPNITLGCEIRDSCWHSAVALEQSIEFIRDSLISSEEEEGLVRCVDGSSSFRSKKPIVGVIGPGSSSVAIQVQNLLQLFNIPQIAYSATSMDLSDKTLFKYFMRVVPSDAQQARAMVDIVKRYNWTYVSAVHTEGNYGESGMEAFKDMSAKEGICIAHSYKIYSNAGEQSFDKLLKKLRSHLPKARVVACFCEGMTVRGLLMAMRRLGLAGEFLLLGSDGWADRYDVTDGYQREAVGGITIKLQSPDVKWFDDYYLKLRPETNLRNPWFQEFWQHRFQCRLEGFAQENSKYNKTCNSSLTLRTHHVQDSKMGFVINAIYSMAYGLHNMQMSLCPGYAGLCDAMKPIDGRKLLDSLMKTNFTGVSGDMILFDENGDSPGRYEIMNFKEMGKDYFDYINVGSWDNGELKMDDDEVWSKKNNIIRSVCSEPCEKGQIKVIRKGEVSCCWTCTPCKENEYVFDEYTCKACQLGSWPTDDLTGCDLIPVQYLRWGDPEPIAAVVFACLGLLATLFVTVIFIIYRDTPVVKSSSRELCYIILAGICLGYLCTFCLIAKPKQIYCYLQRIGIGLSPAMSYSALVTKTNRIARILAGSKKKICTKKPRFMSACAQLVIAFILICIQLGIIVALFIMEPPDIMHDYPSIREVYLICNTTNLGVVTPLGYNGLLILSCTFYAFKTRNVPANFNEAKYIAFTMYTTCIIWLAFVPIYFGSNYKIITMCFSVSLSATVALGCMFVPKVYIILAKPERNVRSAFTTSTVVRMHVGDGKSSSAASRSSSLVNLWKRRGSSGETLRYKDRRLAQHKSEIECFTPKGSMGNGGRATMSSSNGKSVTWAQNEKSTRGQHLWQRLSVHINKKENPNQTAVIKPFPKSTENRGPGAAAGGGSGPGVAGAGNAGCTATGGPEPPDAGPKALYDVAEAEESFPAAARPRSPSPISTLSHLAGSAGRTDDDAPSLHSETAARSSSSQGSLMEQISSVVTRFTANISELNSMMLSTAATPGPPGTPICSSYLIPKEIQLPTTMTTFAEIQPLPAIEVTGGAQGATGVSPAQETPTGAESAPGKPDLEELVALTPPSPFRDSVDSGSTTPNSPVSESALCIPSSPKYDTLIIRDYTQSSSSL

Experiment [3] concerns the target Metabotropic glutamate receptor 5 (Homo sapiens, UniProt P41594). Put plainly: Negative allosteric modulation of mGlu5 receptor (unknown origin).
Experiment [4] deals with Metabotropic glutamate receptor 5 (Rattus norvegicus) (UniProt P31424). Put plainly: Ratio of IC50 for negative allosteric modulation of rat N-terminal HA-tagged mGlu5 receptor expressed in HEK293 cells under dark condition to IC50 for negative allosteric modulation of rat N-terminal HA-tagged mGlu5 receptor expressed in HEK293 cells under violet light illumination. The format is cell-based. The procedure, abridged:
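HEK293 cells expressing rat HA-mGlu5 and EAAC1 were stimulated with 100 nM quisqualate plus compound for 30 min at 37°C. Part of each plate was kept dark under foil; the rest was lit continuously at 380 nm from an LED plate. After a single wash, IP was measured by HTRF. Value is IC50 (dark) divided by IC50 (violet). Curves used ≥3 independent replicates.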

Experiment [5] shares this target. Put plainly: Negative allosteric modulation of rat N-terminal HA-tagged mGlu5 receptor expressed in HEK293 cells co-expressing N-terminal HA-tagged EAAC1 assessed as inhibition of quisqualate-induced inositol phosphate accumulation by measuring difference in efficacy between dark condition and violet light illumination after 30 mins by HTRF assay. The format is functional, cell-based. Also on record: scale not given: the % may be the effect or the level left. The procedure, abridged:
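Quisqualate (100 nM) and compound were applied for 30 min at 37°C to HEK293 cells expressing rat HA-mGlu5 and EAAC1. Wells sat over an LED plate 2–3 cm away: foil-covered wells stayed dark, the rest got continuous 380 nm light. Cells were washed once before lysis, then IP-One HTRF was read. Value is the efficacy difference (%), dark minus violet.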

Metabotropic glutamate receptor 5 (Rattus norvegicus), sequence (P31424 21-1203 limits assumed): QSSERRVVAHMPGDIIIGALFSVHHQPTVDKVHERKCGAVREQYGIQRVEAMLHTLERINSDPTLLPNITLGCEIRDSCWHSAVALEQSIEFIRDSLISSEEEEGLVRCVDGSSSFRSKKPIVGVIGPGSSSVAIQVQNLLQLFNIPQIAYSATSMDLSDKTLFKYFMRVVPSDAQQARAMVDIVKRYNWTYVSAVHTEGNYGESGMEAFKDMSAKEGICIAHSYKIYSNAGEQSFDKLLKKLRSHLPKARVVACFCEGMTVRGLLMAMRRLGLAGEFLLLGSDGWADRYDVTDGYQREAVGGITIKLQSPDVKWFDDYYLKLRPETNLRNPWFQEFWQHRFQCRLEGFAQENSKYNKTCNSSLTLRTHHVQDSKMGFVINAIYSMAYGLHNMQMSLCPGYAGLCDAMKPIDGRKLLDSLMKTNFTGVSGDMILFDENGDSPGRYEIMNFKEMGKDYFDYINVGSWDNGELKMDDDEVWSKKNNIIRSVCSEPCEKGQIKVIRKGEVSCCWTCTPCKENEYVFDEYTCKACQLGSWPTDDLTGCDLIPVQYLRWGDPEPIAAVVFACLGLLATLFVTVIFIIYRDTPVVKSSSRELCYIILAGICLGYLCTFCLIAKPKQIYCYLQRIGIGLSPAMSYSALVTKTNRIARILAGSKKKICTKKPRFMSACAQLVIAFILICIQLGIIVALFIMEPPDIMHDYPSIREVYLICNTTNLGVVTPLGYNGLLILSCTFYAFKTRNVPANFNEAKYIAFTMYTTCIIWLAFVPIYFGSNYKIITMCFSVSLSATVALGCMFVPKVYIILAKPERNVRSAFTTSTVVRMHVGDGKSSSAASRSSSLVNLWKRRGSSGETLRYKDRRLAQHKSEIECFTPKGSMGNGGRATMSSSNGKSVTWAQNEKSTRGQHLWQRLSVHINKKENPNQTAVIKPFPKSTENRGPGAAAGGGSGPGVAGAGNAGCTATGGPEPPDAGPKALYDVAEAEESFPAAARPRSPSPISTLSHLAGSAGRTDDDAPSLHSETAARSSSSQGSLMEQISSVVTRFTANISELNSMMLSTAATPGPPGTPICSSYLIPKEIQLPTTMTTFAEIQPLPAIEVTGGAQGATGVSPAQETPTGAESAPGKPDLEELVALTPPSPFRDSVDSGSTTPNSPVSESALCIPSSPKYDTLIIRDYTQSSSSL
Metabotropic glutamate receptor 5 (Homo sapiens, UniProt P41594), sequence (P41594 whole entry): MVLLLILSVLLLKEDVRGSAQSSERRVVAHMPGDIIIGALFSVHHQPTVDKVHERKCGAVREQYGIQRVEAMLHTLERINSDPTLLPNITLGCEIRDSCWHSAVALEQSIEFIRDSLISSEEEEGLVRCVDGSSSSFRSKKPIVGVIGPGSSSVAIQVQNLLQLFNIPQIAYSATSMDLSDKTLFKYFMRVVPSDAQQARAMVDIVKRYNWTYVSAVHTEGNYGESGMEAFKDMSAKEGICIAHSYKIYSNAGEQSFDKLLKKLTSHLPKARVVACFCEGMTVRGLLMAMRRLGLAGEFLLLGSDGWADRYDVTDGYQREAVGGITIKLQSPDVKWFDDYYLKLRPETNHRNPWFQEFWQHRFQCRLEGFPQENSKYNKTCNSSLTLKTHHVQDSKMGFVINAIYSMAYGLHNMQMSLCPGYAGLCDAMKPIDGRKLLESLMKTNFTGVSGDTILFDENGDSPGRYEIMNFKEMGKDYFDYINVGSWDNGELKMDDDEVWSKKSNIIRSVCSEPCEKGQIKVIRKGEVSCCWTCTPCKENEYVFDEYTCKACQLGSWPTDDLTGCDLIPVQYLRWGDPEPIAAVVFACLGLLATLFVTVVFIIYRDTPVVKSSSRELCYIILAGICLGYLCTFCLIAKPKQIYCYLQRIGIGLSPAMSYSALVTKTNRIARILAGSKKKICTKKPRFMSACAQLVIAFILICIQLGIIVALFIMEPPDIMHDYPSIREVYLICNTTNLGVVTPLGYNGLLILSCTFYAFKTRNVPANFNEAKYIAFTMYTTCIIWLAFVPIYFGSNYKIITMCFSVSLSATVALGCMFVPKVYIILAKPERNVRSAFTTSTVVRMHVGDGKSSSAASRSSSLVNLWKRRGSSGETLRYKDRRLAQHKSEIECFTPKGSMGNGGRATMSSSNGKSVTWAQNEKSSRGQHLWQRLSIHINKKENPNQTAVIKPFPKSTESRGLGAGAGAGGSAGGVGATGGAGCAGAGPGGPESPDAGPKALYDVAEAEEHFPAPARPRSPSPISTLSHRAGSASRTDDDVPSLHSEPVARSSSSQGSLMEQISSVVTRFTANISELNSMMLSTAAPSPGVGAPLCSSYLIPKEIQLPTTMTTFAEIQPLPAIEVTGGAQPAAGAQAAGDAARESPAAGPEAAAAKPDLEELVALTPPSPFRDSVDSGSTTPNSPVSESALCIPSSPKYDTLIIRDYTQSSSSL

As a reminder, the IC50 is the concentration needed to halve the response being measured. For `C(#Cc1ccccn1)c1ccc(C#Cc2ccccn2)cc1`, the Efficacy in experiment [1] amounted to 42%. The IC50 in experiment [2] turned out to be 1.21 µM.
Take `Cc1cc(C)c(N)c(C#Cc2cccc(F)c2)n1` [RASEGLURANT]: the IC50 in experiment [3] amounted to 0.017 µM.
Turning to `C(#Cc1ccccn1)c1cccc(C#Cc2ccccn2)c1`, the Efficacy in experiment [1] was found to be 114%. Further, the half-maximal inhibitory concentration (IC50) in experiment [2] was found to be 0.43 µM.
Take `C(#Cc1ccccn1)c1ccc(/N=N\c2ccccn2)cc1`: in experiment [4], the Ratio IC50 turned out to be 2.9. In addition, the Activity in experiment [5] was 15%. For the same compound, in experiment [1], the Efficacy is 35%. Besides, in experiment [2], the IC50 amounted to 3.09 µM.
In the same order, the values of `c1ccc(/N=N/c2cccc(/N=N/c3ccccn3)c2)nc1` are 2.2, 15%, 114% and 4.92 µM.
In the same order, the values of `C(#Cc1ccccn1)c1cccc(/N=N/c2ccccn2)c1` are 1.3, 9%, 115% and 0.96 µM.
In the same order, the values of `c1ccc(/N=N/c2ccc(/N=N/c3ccccn3)cc2)nc1` are 1.2, -1%, 19% and 6.13 µM.
